Assay results published in ChEMBL document CHEMBL5053485, “Targeting Acute Myelogenous Leukemia Using Potent Human Dihydroorotate Dehydrogenase Inhibitors Based on the 2-Hydroxypyrazolo[1,5-a]pyridine Scaffold: SAR of the Biphenyl Moiety” (J Med Chem, 2021).
One block for each compound: values may come before it. The source made the active and inactive calls. No cut-off for these calls is given here.

How the values were obtained:
THP-1 [1] = assay: Induction of cell differentiation in human THP-1 cells assessed as CD14 expression at 1 uM after 3 days by flow cytometric analysis; type: functional, cell-based; settings: time 3.0 day
THP-1 [2] = assay: Induction of apoptosis in human THP-1 cells at 1 uM after 3 days by Annexin-V-FITC staining based flow cytometry relative to control; type: functional, cell-based; settings: time 3.0 day
How it was run: (§1)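 After 3 days, annexin V-FITC was read by flow cytometry. Significance versus DMSO used two-tailed paired t tests (P < 0.05). The assay was also run with 100 μM uridine.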

[3] = Solubility of compound in PBS at pH 7.4 after 24 hrs by UHPLC analysis; type: physicochemical
[4] = Protein binding in human serum at 50 uM after 1 hr by RP-UHPLC method; type: ADME, cell-free; settings: read-out: PB (converted)
[5] = n-Octanol/PBS partition coefficient, logD of the compound at pH 7.4 incubated for 20 mins by shake flask method; type: physicochemical
THP-1 [6] = assay: Induction of cell differentiation in human THP-1 cells assessed as CD14 expression at 0.1 uM after 3 days by flow cytometric analysis; type: functional, cell-based; settings: time 3.0 day
THP-1 [7] = assay: Induction of apoptosis in human THP-1 cells at 0.1 uM after 3 days by Annexin-V-FITC staining based flow cytometry relative to control; type: functional, cell-based; settings: time 3.0 day; how it was run: as §1
Jurkat = assay: Cytotoxicity against human Jurkat cells assessed as concentration required to induce more than 30% cytotoxicity incubated for 3 days by CSFE dye based assay; type: cell-based; settings: 72 h, time 3 day
[8] = Metabolic stability in Sprague-Dawley rat liver microsomes assessed as parent compound remaining after 30 mins; type: ADME, Microsome; settings: 0.5 h
How it was run: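 The regenerating system contained MgCl₂, NADP⁺, Glu6P and G6PDH. Controls were heat-inactivated microsomes and no regenerating system. Samples taken at 0–120 min were quenched in cold acetonitrile and analysed by HPLC–HRMS.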

SMILES: O=C(Nc1c(F)c(F)c(-c2cccc(O)c2)c(F)c1F)c1c(O)nn2ccccc12
- Activity (THP-1 [1]): inactive
- Activity (THP-1 [2]): inactive

SMILES: O=C(Nc1c(F)c(F)c(-c2ccnc(C(F)(F)F)c2)c(F)c1F)c1c(O)nn2ccccc12
- Activity (THP-1 [1]): inactive
- Activity (THP-1 [2]): inactive

SMILES: O=C(Nc1c(F)c(F)c(N2CCOCC2)c(F)c1F)c1c(O)nn2ccccc12
- Activity (THP-1 [1]): inactive
- Activity (THP-1 [2]): inactive

SMILES: O=C(Nc1c(F)c(F)c(-c2cccc(C(F)(F)F)c2)c(F)c1F)c1c(O)nn2ccccc12
- Activity (THP-1 [6]): Active
- Activity (THP-1 [7]): Active
- Activity (Jurkat): > 100 µM

SMILES: O=C(Nc1c(F)c(F)c(-c2cccnc2)c(F)c1F)c1c(O)nn2ccccc12
- Activity (THP-1 [1]): inactive
- Activity (THP-1 [2]): inactive

SMILES: COc1cccc(-c2c(F)c(F)c(NC(=O)c3c(O)nn4ccccc34)c(F)c2F)c1
- Activity (THP-1 [6]): Active
- Activity (THP-1 [7]): Active

SMILES: O=C(Nc1c(F)c(F)c(-c2cccc(OC(F)(F)F)c2)c(F)c1F)c1c(O)nn2ccccc12
- Activity (THP-1 [6]): Active
- Activity (THP-1 [7]): Active
- Activity (Jurkat): > 100 µM

More lines, main results first:

- solubility at 24 h [3]: < 6 µM
SMILES: O=C(Nc1c(F)c(F)c(-c2ccccc2)c(F)c1F)c1c(O)nn2c(Cl)cccc12

- fraction unbound at 1 h, 50 µM [4]: 0.099
- solubility at 24 h [3]: < 1 µM
- logD at 20 min [5]: 2.7
SMILES: CCn1c(CO)nn(-c2cc(O[C@@H](C)C(F)(F)F)c(C(=O)Nc3c(F)cccc3Cl)cc2F)c1=O

- logD at 20 min [5]: 2.09
SMILES: O=C(Nc1c(F)c(F)c(-c2cccc(F)c2)c(F)c1F)c1c(O)nn2ccccc12
- Activity (THP-1 [6]): Active
- Activity (THP-1 [7]): Active

- Stability [8]: Unstable
SMILES: CCCOc1cccc(-c2c(F)c(F)c(NC(=O)c3c(O)nn4ccccc34)c(F)c2F)c1
- Activity (THP-1 [6]): Active
- Activity (THP-1 [7]): Active
- Activity (Jurkat): > 100 µM

- logD at 20 min [5]: 1.83
SMILES: Cc1c(-c2ccc(-c3ccccc3F)cc2)nc2ccc(F)cc2c1C(=O)O [BREQUINAR]

- solubility at 24 h [3]: < 6 µM
SMILES: O=C(Nc1c(F)c(F)c(-c2ccccc2)c(F)c1F)c1c(O)nn2c1CCCC2

- fraction unbound at 1 h, 50 µM [4]: < 0.01
SMILES: COc1cccc(-c2cc(F)c(Nc3ncccc3C(=O)O)c(F)c2)c1 [ASLAN-003]
